Assay results published in PMC4207553 (Journal of Medicinal Chemistry, 2014).
Marks after values point to notes of the source that are not given here.

Legend:
[1] = Microsomal stability, mouse microsomes; type: in vitro ADME; settings: % remaining at 1 h
P. falciparum Dd2 = assay: P. falciparum asexual blood-stage growth inhibition; type: cell-based; settings: relative to compound 2
hERG = hERG (Homo sapiens, UniProt Q12809); assay: hERG binding assay, [3H]astemizole displacement; settings: 10 μM, assay run by Ricera under identical conditions
Outline: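 Single-point radioligand displacement at 10 μM of test compound. The result is expressed as percent displacement relative to control. The run was made at a second contract laboratory under conditions identical to the first laboratory's assay.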

[2] = Metabolite identification study in mouse liver microsomes; type: in vitro ADME; settings: via N-demethylation at R1, hydroxylation, and combined events

Sequence of hERG (Q12809 whole entry): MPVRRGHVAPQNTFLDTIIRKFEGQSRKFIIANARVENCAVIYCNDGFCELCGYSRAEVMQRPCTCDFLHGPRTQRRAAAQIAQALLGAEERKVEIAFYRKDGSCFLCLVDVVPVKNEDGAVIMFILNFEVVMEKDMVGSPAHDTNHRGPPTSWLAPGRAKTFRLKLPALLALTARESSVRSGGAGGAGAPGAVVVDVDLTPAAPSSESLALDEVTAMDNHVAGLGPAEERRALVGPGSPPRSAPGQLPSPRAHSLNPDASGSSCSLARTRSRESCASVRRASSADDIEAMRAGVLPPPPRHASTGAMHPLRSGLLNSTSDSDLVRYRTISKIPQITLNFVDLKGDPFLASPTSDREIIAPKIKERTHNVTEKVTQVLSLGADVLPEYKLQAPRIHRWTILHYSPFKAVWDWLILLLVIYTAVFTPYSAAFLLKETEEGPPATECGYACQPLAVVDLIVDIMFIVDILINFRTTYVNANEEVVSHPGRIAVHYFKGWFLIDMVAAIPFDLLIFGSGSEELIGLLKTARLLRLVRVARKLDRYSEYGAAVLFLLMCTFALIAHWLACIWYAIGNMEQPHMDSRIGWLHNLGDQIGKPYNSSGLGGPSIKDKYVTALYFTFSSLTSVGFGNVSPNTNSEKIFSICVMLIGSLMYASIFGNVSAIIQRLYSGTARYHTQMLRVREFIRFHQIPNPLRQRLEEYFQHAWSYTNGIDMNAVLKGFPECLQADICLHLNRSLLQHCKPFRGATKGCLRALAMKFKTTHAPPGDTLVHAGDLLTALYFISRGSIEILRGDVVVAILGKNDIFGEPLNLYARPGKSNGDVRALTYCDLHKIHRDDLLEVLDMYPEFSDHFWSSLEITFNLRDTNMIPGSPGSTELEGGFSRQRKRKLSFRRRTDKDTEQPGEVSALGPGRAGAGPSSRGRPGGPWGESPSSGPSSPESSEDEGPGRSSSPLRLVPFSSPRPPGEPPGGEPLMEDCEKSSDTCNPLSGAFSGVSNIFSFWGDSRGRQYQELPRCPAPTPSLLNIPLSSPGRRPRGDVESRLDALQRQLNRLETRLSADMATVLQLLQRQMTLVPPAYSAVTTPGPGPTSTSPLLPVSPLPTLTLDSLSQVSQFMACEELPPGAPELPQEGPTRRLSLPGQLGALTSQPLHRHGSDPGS

Compound	Microsome Stability [1] [% remaining]	also measured
C[C@@H]1CN([C@@H](C)CN(C)C)C(=O)c2cc(NC(=O)NC3COC3)ccc2O[C@@H](C)CCCCO[C@H]1CN(C)S(=O)(=O)c1ccc(F)cc1 [Compound 4]	8	fold less potent than 2 (Dd2 GI50) (P. falciparum Dd2): approximately 60 fold
CCN(CC)C[C@H](C)N1C[C@@H](C)[C@H](CN(C)S(=O)(=O)c2ccc(F)cc2)OCCCC[C@H](C)Oc2ccc(NC(=O)Nc3c(C)noc3C)cc2C1=O [Compound 9]	5	–
C[C@@H]1CN([C@@H](C)CN(C)C)C(=O)c2cc(NC(=O)Nc3ccccc3)ccc2O[C@@H](C)CCCCO[C@H]1CN(C)S(=O)(=O)c1ccc(F)cc1 [Compound 2]	–	hERG, % displacement control (hERG): 95^b %
Cc1noc(C)c1NC(=O)Nc1ccc2c(c1)C(=O)N([C@@H](C)CN(C)C)C[C@@H](C)[C@H](CN(C)S(=O)(=O)c1ccc(F)cc1)OCCCCO2 [Compound 36]	15	–
CNC[C@H](C)N1C[C@@H](C)[C@H](CN(C)S(=O)(=O)c2ccc(F)cc2)OCCCC[C@H](C)Oc2ccc(NC(=O)Nc3c(C)noc3C)cc2C1=O [Compound 6]	51	metabolism in mouse liver microsomes [2]: extensively metabolized
CNC[C@H](C)N1C[C@@H](C)[C@H](CN(C)S(=O)(=O)c2ccc(F)cc2)OCCCCOc2ccc(NC(=O)Nc3c(C)noc3C)cc2C1=O [Compound 35]	65	–
Cc1noc(C)c1NC(=O)Nc1ccc2c(c1)C(=O)N([C@@H](C)CN1CCOCC1)C[C@@H](C)[C@H](CN(C)S(=O)(=O)c1ccc(F)cc1)OCCCC[C@H](C)O2 [Compound 13]	<5	–
C[C@@H]1CN([C@@H](C)CN(C)C)C(=O)c2cc(NC(=O)Nc3ccc(F)cc3)ccc2O[C@@H](C)CCCCO[C@H]1CN(C)S(=O)(=O)c1ccc(F)cc1 [Compound 3]	<5	–
Cc1noc(C)c1NC(=O)Nc1ccc2c(c1)C(=O)N([C@@H](C)CN(C)C)C[C@@H](C)[C@H](CN(C)S(=O)(=O)c1ccc(F)cc1)OCCCC[C@H](C)O2 [Compound 5]	8	metabolism in mouse liver microsomes [2]: extensively metabolized
C[C@@H]1CN([C@@H](C)CN(C)C)C(=O)c2cccnc2O[C@@H](C)CCCCO[C@H]1CN(C)S(=O)(=O)c1ccc(F)cc1 [Compound 22]	<5	–
Cc1noc(C)c1NC(=O)Nc1ccc2c(c1)C(=O)N([C@@H](C)CNCC(F)(F)F)C[C@@H](C)[C@H](CN(C)S(=O)(=O)c1ccc(F)cc1)OCCCC[C@H](C)O2 [Compound 12]	<5	–
Cc1noc(C)c1NC(=O)Nc1ccc2c(c1)C(=O)N([C@@H](C)C[N+](C)(C)[O-])C[C@@H](C)[C@H](CN(C)S(=O)(=O)c1ccc(F)cc1)OCCCC[C@H](C)O2 [Compound 10]	35	–
Cc1noc(C)c1NC(=O)Nc1ccc2c(c1)C(=O)N([C@@H](C)CNCC(C)(C)C)C[C@@H](C)[C@H](CN(C)S(=O)(=O)c1ccc(F)cc1)OCCCC[C@H](C)O2 [Compound 11]	5	–
CCN(CC)C[C@H](C)N1C[C@@H](C)[C@H](CN(C)S(=O)(=O)c2ccc(F)cc2)OCCCC[C@H](C)Oc2ncccc2C1=O [Compound 23]	<5	–
